From ChEMBL document CHEMBL1138547, “Synthesis, biological evaluation and 2D-QSAR analysis of benzoxazoles as antimicrobial agents” (2009) come the findings set out here.

Structures are written as SMILES. ≈ marks a conversion by molar mass, not a printed value.

Type in all cases: functional
Assay [1] concerns Klebsiella pneumoniae. The assay is described as follows: Antimicrobial activity against Klebsiella pneumoniae RSHM 574 after 24 hrs. The following applies: RSHM 574, 24 h. An outline of the steps:
(§1)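 MIC by twofold serial dilution in Mueller-Hinton broth (MHB); MHB also used to dilute the bacterial suspension. Wells held 10^3 cfu/ml bacteria after inoculation. Controls: 80% DMSO, 20% EtOH, methanol, DMSO, PBS, organism alone and medium alone. Triplicate in each run. MIC taken as the lowest concentration completely inhibiting macroscopic growth.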

Assay [2] has as its system Klebsiella pneumoniae. The assay is described as follows: Antimicrobial activity against multidrug-resistant Klebsiella pneumoniae after 24 hrs. An outline of the steps: (§2)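 Twofold serial broth dilution in Mueller-Hinton broth. MHB was used both to dilute the bacterial suspension and for the twofold compound dilutions, giving 10^3 cfu/ml bacteria per well after inoculation. Solvent, medium and organism-only wells served as controls. Each organism was run in triplicate.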

Assay [3] deals with Escherichia coli. The assay is described as follows: Antimicrobial activity against Escherichia coli ATCC 25922 after 24 hrs. The settings on record: ATCC 25922, 24 h. The method, boiled down:
as §1

For assay [4], the system named is Escherichia coli. The assay is described as follows: Antimicrobial activity against multidrug-resistant Escherichia coli after 24 hrs. The method, boiled down:
as §2

The test system of another assay is Pseudomonas aeruginosa. The assay is described as follows: Antimicrobial activity against Pseudomonas aeruginosa ATCC […] after 24 hrs. An outline of the steps: as §1
Assay [5] relates to Bacillus subtilis. The assay is described as follows: Antimicrobial activity against Bacillus subtilis ATCC 6633 after 24 hrs. The settings on record: for MIC: Bacillus subtilis, ATCC 6633, 24 h. An outline of the steps:
as §1

Assay [6] concerns Bacillus subtilis. The assay is described as follows: Antimicrobial activity against ceftriazone-resistant Bacillus subtilis after 24 hrs. An outline of the steps: as §2
Assay [7] has as its system Staphylococcus aureus. The assay is described as follows: Antimicrobial activity against Staphylococcus aureus ATCC 25923 after 24 hrs. The following applies: ATCC 25923, 24 h. An outline of the steps: as §2
Assay [8] relates to Staphylococcus aureus. The assay is described as follows: Antimicrobial activity against multidrug-resistant Staphylococcus aureus after 24 hrs. The method, boiled down:
as §2

The test system of assay [9] is Candida albicans. The assay is described as follows: Antimicrobial activity against Candida albicans ATCC 10231 after 24 to 48 hrs. An outline of the steps: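 Twofold serial dilution following CLSI M27-A. Yeast suspension made at 10^4 cfu/ml by diluting a fresh culture at McFarland 0.5 (10^6 cfu/ml). Inoculated into the diluted compound, incubated at 35 °C in a humid chamber, read after 48 h. Triplicate in each run. MIC is the lowest concentration completely inhibiting macroscopic growth.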

Assay [10] relates to Candida albicans. The assay is described as follows: Antimicrobial activity against multidrug-resistant Candida albicans isolates after 24 to 48 hrs. An outline of the steps: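 Yeast broth microdilution following CLSI M27-A, with Sabouraud dextrose medium noted for antifungal assays. Fresh cultures at McFarland 0.5 (10^6 cfu/ml) were diluted to 10^4 cfu/ml and inoculated into twofold compound dilutions. Trays were incubated at 35 °C in a humid chamber and read at 48 h, in triplicate. MIC was the lowest concentration giving complete macroscopic growth inhibition.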

Broadly, the MIC is the least concentration at which growth counts as inhibited. Higher therefore signals weaker potency.

Take `CC1(C)S[C@@H]2[C@H](NC(=O)[C@H](N)c3ccccc3)C(=O)N2[C@H]1C(=O)O.O.O.O` [AMPICILLIN TRIHYDRATE]: the minimal inhibitory concentration (MIC) in the assay with Klebsiella pneumoniae [1] stood at 2 µg/mL; against Klebsiella pneumoniae [2] it was 256 µg/mL; in the assay on Escherichia coli [3] it was 8 µg/mL; against Escherichia coli [4] it was 256 µg/mL; with Pseudomonas aeruginosa it was 4100 µg/mL; against Bacillus subtilis [5] it was 0.25 µg/mL. Besides, the figures for the MIC in the assay with Bacillus subtilis [6], against Staphylococcus aureus [7] and against Staphylococcus aureus [8] were 8 µg/mL, 0.03 µg/mL and 2 µg/mL, respectively.

Turning to `Cc1ccc2oc(-c3ccccc3Cl)nc2c1`, in the assay on Bacillus subtilis [5], the “log(1/C)” value was found to be 3.989 and the lowest concentration to inhibit growth (MIC) was 25 µg/mL (≈ 103 µM).

Consider `Cc1ccc2oc(-c3ccc(Cl)cc3Cl)nc2c1`, for which, in the assay with Bacillus subtilis [5], the “log(1/C)” value came out at 4.046 and the MIC stood at 25 µg/mL (≈ 89.9 µM).

On to `Cc1ccc2nc(-c3ccc(Cl)cc3Cl)oc2c1`, for which, in the assay on Bacillus subtilis [5], the “log(1/C)” value stood at 4.046 and it took 25 µg/mL (≈ 89.9 µM) to inhibit growth (MIC).

For the compound `C[C@@H]1[C@H](O)[C@@H](C)/C=C/C=C/C=C/C=C/C=C/C=C/C=C/[C@H](O[C@@H]2O[C@H](C)[C@@H](O)[C@H](N)[C@@H]2O)C[C@@H]2O[C@](O)(C[C@@H](O)C[C@@H](O)[C@H](O)CC[C@@H](O)C[C@@H](O)CC(=O)O[C@H]1C)C[C@H](O)[C@H]2C(=O)O` [AMPHOTERICIN B], the MIC against Candida albicans [9] and in the assay with Candida albicans [10] was 1 µg/mL (≈ 1.08 µM) throughout.

As to `Cc1ccc2nc(-c3ccccc3Cl)oc2c1`, the “log(1/C)” value with Bacillus subtilis [5] is reported as 3.989.

Consider `Cc1ccc2oc(-c3ccccc3[N+](=O)[O-])nc2c1`, for which, in the assay with Bacillus subtilis [5], the “log(1/C)” value is recorded as 4.007 and the MIC amounted to 25 µg/mL (≈ 98.3 µM).

As to `Cc1ccc2oc(-c3ccccc3)nc2c1`, in the assay with Bacillus subtilis [5], the “log(1/C)” value worked out at 4.224 and inhibition of growth (MIC) required 12.5 µg/mL (≈ 59.7 µM).

In the case of `Cc1ccc(-c2nc3cc(C)ccc3o2)c(C)c1`, the “log(1/C)” value in the assay on Bacillus subtilis [5] is listed as 3.977.

Turning to `Cc1ccc2nc(-c3ccc(Br)cc3)oc2c1`, in the assay on Bacillus subtilis [5], the “log(1/C)” value was found to be 4.363 and the MIC came out at 12.5 µg/mL (≈ 43.4 µM).

For `COc1ccccc1-c1nc2ccc(C)cc2o1`, in the assay with Bacillus subtilis [5], the “log(1/C)” value is reported as 3.981 and the minimum inhibitory concentration (MIC) turned out to be 25 µg/mL (≈ 104 µM).

Regarding `COc1ccc(-c2nc3cc(C)ccc3o2)c(OC)c1`, the “log(1/C)” value in the assay with Bacillus subtilis [5] is reported as 4.032.

Consider `CC1COc2c(N3CCN(C)CC3)c(F)cc3c(=O)c(C(=O)O)cn1c23` (centres undefined) [OFLOXACIN], for which the MIC was found to be 0.25 µg/mL (≈ 0.692 µM) in the assay with Klebsiella pneumoniae [1]; 64 µg/mL (≈ 177 µM) in the assay on Klebsiella pneumoniae [2]; 0.125 µg/mL (≈ 0.346 µM) in the assay with Escherichia coli [3]; 32 µg/mL (≈ 88.6 µM) against Escherichia coli [4]; 8 µg/mL (≈ 22.1 µM) in the assay on Pseudomonas aeruginosa; 0.125 µg/mL (≈ 0.346 µM) with Bacillus subtilis [5]. For the same compound, the minimum inhibitory concentration (MIC) in the assay on Bacillus subtilis [6] turned out to be 32 µg/mL (≈ 88.6 µM); in the assay on Staphylococcus aureus [7], 0.25 µg/mL (≈ 0.692 µM); in the assay on Staphylococcus aureus [8] it was 2 µg/mL (≈ 5.53 µM).

Regarding `COc1ccccc1-c1nc2cc(C)ccc2o1`, in the assay with Bacillus subtilis [5], the “log(1/C)” value is 3.981 and the MIC turned out to be 25 µg/mL (≈ 104 µM).

Consider `COc1ccc(-c2nc3ccc(C)cc3o2)c(OC)c1`, for which the “log(1/C)” value in the assay on Bacillus subtilis [5] came to 4.032.

For the compound `Cc1ccc2nc(-c3ccccc3F)oc2c1`, in the assay with Bacillus subtilis [5], the “log(1/C)” value is on record as 3.959 and the MIC was determined as 25 µg/mL (≈ 110 µM).

Regarding `Cc1ccc(-c2nc3ccc(C)cc3o2)c(C)c1`, in the assay with Bacillus subtilis [5], the “log(1/C)” value is on record as 3.676 and it took 50 µg/mL (≈ 211 µM) to inhibit growth (MIC).
